Data taken from ChEMBL document CHEMBL4715682, “Potent trifluoromethoxy, trifluoromethylsulfonyl, trifluoromethylthio and pentafluorosulfanyl containing (1,3,4-oxadiazol-2-yl)benzamides against drug-resistant Gram-positive bacteria” (RSC Med Chem, 2020).
Values after ≈ are worked out from the molar mass of the structure shown. Active and inactive are the calls of the source. No cut-off for these calls is given here.

Assays:
Staphylococcus aureus [1] = assay: Antibacterial activity against methicillin-resistant Staphylococcus aureus ATCC 33592 assessed as inhibition of visible bacterial growth incubated for 18 to 20 hrs by CLSI method; type: functional; details: time 18-20 hrs
Method in brief: (§1)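 CLSI broth microdilution. Strains grown aerobically overnight on tryptic soy agar at 37 °C, adjusted to 0.5 McFarland and diluted in cation-adjusted Mueller–Hinton broth to about 5×10^5 CFU/mL. Compounds and control drugs serially diluted across the plate. Incubated aerobically at 37 °C for 18-20 h. MIC is the lowest concentration with no visible growth.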

Staphylococcus aureus [2] = assay: Antibacterial activity against methicillin-resistant Staphylococcus aureus NRS385 assessed as inhibition of visible bacterial growth incubated for 18 to 20 hrs by CLSI method; type: functional; details: time 18-20 hrs; method in brief: as §1
Staphylococcus aureus [3] = assay: Antibacterial activity against methicillin-resistant Staphylococcus aureus NRS386 assessed as inhibition of visible bacterial growth incubated for 18 to 20 hrs by CLSI method; type: functional; details: time 18-20 hrs; method in brief: as §1
Streptococcus pneumoniae = assay: Antibacterial activity against […] Streptococcus pneumoniae ATCC 700677 assessed as inhibition of visible bacterial growth incubated for 18 to 20 hrs by CLSI method; type: functional; details: time 18-20 hrs; method in brief: as §1
Pseudomonas aeruginosa = assay: Antibacterial activity against Pseudomonas aeruginosa ATCC 27853 assessed as inhibition of visible bacterial growth at 16 ug/ml incubated for 18 to 20 hrs by CLSI method; type: functional, organism-based; details: dose 16.0 µg/ml, time 18-20 hrs; method in brief: as §1
Staphylococcus aureus [4] = assay: Synergistic antibacterial activity against methicillin-resistant Staphylococcus aureus ATCC 33592 assessed as fractional inhibitory concentration index in presence of linezolid by checkerboard assay; type: functional
Staphylococcus aureus [5] = assay: Synergistic antibacterial activity against methicillin-resistant Staphylococcus aureus ATCC 33592 assessed as fractional inhibitory concentration index in presence of methicillin by checkerboard assay; type: functional
Staphylococcus aureus [6] = assay: Synergistic antibacterial activity against methicillin-resistant Staphylococcus aureus ATCC 33592 assessed as fractional inhibitory concentration index in presence of daptomycin by checkerboard assay; type: functional
J774 = assay: Cytotoxicity against mouse J774 cells assessed as reduction in cell viability at 32 ug/ml incubated for 24 hrs by MTS assay; type: cell-based; details: j774, 24 h, dose 32 µg/ml
Staphylococcus aureus [7] = assay: Antibacterial activity against methicillin-resistant Staphylococcus aureus USA400 infected in mouse J774 cells assessed as log reduction in intracellular growth at 16 ug/ml incubated for 18 to 22 hrs; type: functional; details: dose 16 µg/ml; time 18-22 hrs
Method in brief: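 J774 murine macrophages grown in DMEM with 10% FBS at 37 °C, 5% CO2. Cells infected with MRSA USA400 at MOI about 10:1 for 1 h, then washed with gentamicin to remove extracellular bacteria. Agents added at 8 or 16 μg/mL in triplicate, with DMSO vehicle control, for 24 h. Cells lysed with 0.1% Triton-X, lysates plated on tryptic soy agar, and CFU counted after 18-22 h at 37 °C. Analysed by two-way ANOVA with Dunnett's test.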

In the case of O=C(Nc1nnc(-c2cccs2)o1)c1ccc(S(=O)(=O)C(F)(F)F)cc1, the MIC (Staphylococcus aureus [1]) is reported as 0.5 µg/mL (≈ 1.24 µM), the MIC (Staphylococcus aureus [2]) is reported as 8 µg/mL (≈ 19.8 µM) and the MIC (Staphylococcus aureus [3]) is reported as 4 µg/mL (≈ 9.92 µM). For the same compound, the MIC (Streptococcus pneumoniae) was 1 µg/mL (≈ 2.48 µM), the inhibition (Pseudomonas aeruginosa) was “inactive” and the “fractional inhibitory concentration index (FICI)” value (Staphylococcus aureus [4]) was 1.03. The “fractional inhibitory concentration index (FICI)” value (Staphylococcus aureus [5]) was 0.53, the “fractional inhibitory concentration index (FICI)” value (Staphylococcus aureus [6]) was 0.63 and the Activity (J774) was “Non-Toxic”. It also gave an Activity (Staphylococcus aureus [7]) of 0.6 log10CFU/ml.
